ChEMBL document CHEMBL4368872, “Synthesis and anticonvulsant activity of phenoxyacetyl derivatives of amines, including aminoalkanols and amino acids” (Medchemcomm, 2018)
Calls of active or inactive are those of the source.

Legend:
[1] = Neurotoxicity in Sprague-Dawley rat at 30 mg/kg, po measured after 1 hr by rotarod test; type: toxicity, organism-based; settings: in vivo
Outline: (§1)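 Rat neurotoxicity after i.p. or p.o. dosing was scored as animals impaired / animals tested at each time point. For p.o. dosing, TD50 was obtained by probit analysis.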

[2] = test system: Mus musculus; assay: Anticonvulsant activity in CF-1 mouse model of subcutaneous pentylenetetrazole-induced seizure assessed as reduction in convulsions at 100 mg/kg, ip measured at 4 hrs post dose; type: functional, organism-based
Outline: (§2)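 Mice dosed i.p., then given pentylenetetrazole 85 mg/kg in 0.9% NaCl s.c. into the posterior midline of the neck. Seizures watched for at least 30 min. Scored as protected / tested at 0.5 and 4 h.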

[3] = Mutagenicity in Salmonella typhimurium TA1535 assessed as mutagenicity index at 50 to 500 ug/plate preincubated for 30 mins followed by top agar addition and measured after 48 hrs in absence of liver S9 fraction by Ames test; type: toxicity; settings: salmonella enterica subsp. enterica serovar typhimurium, s9, 48 h
Outline: (§3)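 Ames plate incorporation in S. typhimurium TA100 or TA1535, with or without S9. Overnight culture, compound in DMSO (50–500 µg per plate) and buffer or S9 mix preincubated 30 min at 37 °C, then top agar on glucose minimal agar. Incubated 48 h at 37 °C, revertants counted in triplicate. Vehicle negative control; NaN3 (−S9) and 2AA (+S9) positive controls. MI = revertants with compound / negative-control revertants; MI ≥ 2 with dose-response counts as positive.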

[4] = Neurotoxicity in Sprague-Dawley rat at 30 mg/kg, ip measured after 2 hrs by rotarod test; type: toxicity, organism-based; settings: in vivo; outline: as §1
[5] = test system: Salmonella typhimurium; assay: Antimutagenic activity against Salmonella typhimurium TA100 assessed as inhibition of NaN3-induced mutation at 500 ug/plate preincubated for 30 mins followed by top agar addition and measured after 48 hrs in presence of liver S9 fraction by Ames test relative to control; type: organism-based; settings: salmonella enterica subsp. enterica serovar typhimurium, s9, 48 h
[6] = test system: Astrocyte; assay: Cytotoxicity against mouse astrocytes at 10 to 200 uM after 24 hrs by neutral red staining based microscopic analysis; type: cell-based
Outline: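 Mouse astrocyte line seeded at 1×10^4 per well, treated 24 h later with 10–200 µM for 24 h. Medium then replaced with neutral red (4 µg ml⁻¹) in EMEM with 5% FBS for 3 h. Cells washed, dye extracted in ethanol/water/acetic acid, A540 read. Cytotoxicity (%) = (1 − sample A540/control A540) × 100.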

[7] = Mutagenicity in Salmonella typhimurium TA1535 assessed as mutagenicity index at 50 to 500 ug/plate preincubated for 30 mins followed by top agar addition and measured after 48 hrs in presence of liver S9 fraction by Ames test; type: toxicity, subcellular; settings: salmonella enterica subsp. enterica serovar typhimurium, s9, 48 h; outline: as §3
[8] = Retention time of the compound in rat liver microsomes by LC-MS/MS analysis; type: ADME, Microsome
[9] = test system: Mus musculus; assay: Anticonvulsant activity in CF-1 mouse model of maximal electroshock-induced seizure assessed as suppression of tonic hind limb extension at 300 mg/kg, ip measured at 4 hrs post dose; type: functional, organism-based
Outline: (§4)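 Mice dosed i.p. and given maximal electroshock at 50 mA. Read-out is protection, reported as number protected / number tested at 0.25, 0.5, 1 and 4 h after dosing.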

[10] = test system: Mus musculus; assay: Anticonvulsant activity in CF-1 mouse model of maximal electroshock-induced seizure assessed as suppression of tonic hind limb extension at 110 mg/kg, ip measured at 4 hrs post dose; type: functional, organism-based; outline: as §4
[11] = test system: Mus musculus; assay: Anticonvulsant activity in CF-1 mouse model of subcutaneous pentylenetetrazole-induced seizure assessed as reduction in convulsions at 100 mg/kg, ip measured at 0.5 hrs post dose; type: functional, organism-based; outline: as §2
[12] = test system: Rattus norvegicus; assay: Anticonvulsant activity in Sprague-Dawley rat model of maximal electroshock-induced seizure assessed as suppression of tonic hind limb extension at 30 mg/kg, po measured at 0.5 hrs post dose; type: functional, organism-based
Outline: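 Rats given 30 mg/kg p.o. and tested by maximal electroshock at 150 mA. Scored as number protected / number tested (4 per group) at 0.25, 0.5, 1, 2 and 4 h after dosing.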

[13] = Neurotoxicity in CF-1 mouse at 220 mg/kg, ip measured after 0.25 hrs by rotarod test; type: toxicity, organism-based; settings: in vivo
Outline: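 Mice dosed i.p. were placed on a 1 in. knurled rod turning at 6 rpm. Toxicity was scored as failure to keep balance for at least 1 min, i.e. falling off three or more times. Results are reported as animals showing toxicity / animals tested at each time point.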

[14] = test system: Rattus norvegicus; assay: Anticonvulsant activity in hippocampal kindling Sprague-Dawley rat model assessed as after discharge time at 50 mg/kg, ip administered as single dose measured after 135 mins; type: functional
Outline: (§5)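 Rats implanted with a hippocampal electrode and kindled with suprathreshold trains (200 µA, 10 s, 50 Hz) every 30 min for 6 h on alternate days until fully kindled. One week later they received a single i.p. dose. Seizure score (Racine scale) and afterdischarge duration were recorded at 0–135 min and compared with the control stimulus given 15 min before dosing; each animal served as its own control. Values are mean ± SEM.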

[15] = test system: Rattus norvegicus; assay: Anticonvulsant activity in hippocampal kindling Sprague-Dawley rat model assessed as after discharge time at 50 mg/kg, ip administered as single dose measured after 105 mins; type: functional; outline: as §5
[16] = Neurotoxicity in Sprague-Dawley rat at 30 mg/kg, po measured after 0.25 hrs by rotarod test; type: toxicity, organism-based; settings: in vivo; outline: as §1
[17] = test system: Salmonella typhimurium; assay: Antimutagenic activity against Salmonella typhimurium TA1535 assessed as inhibition of NaN3-induced mutation at 500 ug/plate preincubated for 30 mins followed by top agar addition and measured after 48 hrs in presence of liver S9 fraction by Ames test relative to control; type: organism-based; settings: salmonella enterica subsp. enterica serovar typhimurium, s9, 48 h
[18] = Neurotoxicity in Sprague-Dawley rat at 100 mg/kg, ip measured after 0.5 hrs by rotarod test; type: toxicity, organism-based; settings: in vivo; outline: as §1
[19] = test system: Salmonella typhimurium; assay: Antimutagenic activity against Salmonella typhimurium TA1535 assessed as inhibition of NaN3-induced mutation at 100 ug/plate preincubated for 30 mins followed by top agar addition and measured after 48 hrs in presence of liver S9 fraction by Ames test relative to control; type: organism-based; settings: salmonella enterica subsp. enterica serovar typhimurium, s9, 48 h
[20] = Neurotoxicity in Sprague-Dawley rat at 300 mg/kg, ip measured after 4 hrs by rotarod test; type: toxicity, organism-based; settings: in vivo; outline: as §1
[21] = test system: Rattus norvegicus; assay: Anticonvulsant activity in hippocampal kindling Sprague-Dawley rat model assessed as after discharge time at 50 mg/kg, ip administered as single dose measured immediately; type: functional; outline: as §5
[22] = test system: Salmonella typhimurium; assay: Antimutagenic activity against Salmonella typhimurium TA100 assessed as inhibition of NaN3-induced mutation at 100 ug/plate preincubated for 30 mins followed by top agar addition and measured after 48 hrs in presence of liver S9 fraction by Ames test relative to control; type: organism-based; settings: salmonella enterica subsp. enterica serovar typhimurium, s9, 48 h
[23] = Neurotoxicity in Sprague-Dawley rat at 30 mg/kg, po measured after 0.5 hrs by rotarod test; type: toxicity, organism-based; settings: in vivo; outline: as §1
[24] = Neurotoxicity in Sprague-Dawley rat at 50 mg/kg, ip administered as single dose measured after 0.25 hrs by rotarod test; type: toxicity, organism-based; settings: in vivo; outline: as §1
[25] = Protection index, ratio of TD50 for neurotoxicity in po dosed Sprague-Dawley rat to ED50 for anticonvulsant activity in Sprague-Dawley rat model of maximal electroshock-induced seizure; type: toxicity, organism-based; settings: in vivo, read-out: Ratio TD50/ED50
Outline: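 The rat p.o. protective index is TD50 (rotarod) / ED50 (MES, 150 mA). Both values were calculated by probit analysis.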

[26] = Neurotoxicity in po dosed Sprague-Dawley rat by rotarod test; type: toxicity, organism-based; settings: in vivo; outline: as §1

Compound | Activity [1] | Activity [2] | Activity index [3] | inhibition (INH) [5] [%] | Activity index [7] | Retention_time [8] [min] | Activity [9] | Activity [11] | Activity [12] | Activity [16] | inhibition (INH) [17] [%] | Activity [18] | inhibition (INH) [19] [%] | inhibition (INH) [22] [%] | Activity [23] | also measured
Cc1cccc(C)c1OCC(=O)N[C@H](C)CO | Non-Toxic | inactive | 0.7 to 1.7 | 40 | 0.7 to 1.7 | 4.73 | inactive | inactive | Active | Non-Toxic | 31 | Non-Toxic | 43 | 43 | Non-Toxic | Activity [4]: Non-Toxic; Activity [6]: Non-Toxic; Activity [10]: inactive; Activity [13]: Toxic; Time [14]: 72 s; Time [15]: 77 s; Activity [20]: Toxic; Time [21]: 72 s; Activity [24]: Non-Toxic; selectivity ratio [25]: > 41.6; TD50 [26]: > 500 mg/kg
CCC(O)CNC(=O)COc1c(C)cccc1C (stereo unspecified) | Non-Toxic | inactive | 0.7 to 1.7 | 47 | 0.7 to 1.7 | 5.15 | inactive | inactive | Active | Non-Toxic | 27 | Toxic | 51 | 26 | Non-Toxic | 
